# High-throughput results deposited in PubChem BioAssay by several laboratories.
# core dimer inh – HCV core protein dimerization inhibition; AID 1899; TR-FRET GST/Flag-core106 dimerization, 1536-well; 300,000 tested, 0.33% active; inhibition, % at 5 µM;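 active = inhibition above the mean of all tested compounds plus 3 SD, set per screening campaign, cut at about 45% in these data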
#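 System: GST/Flag-tagged HCV core106 proteins. Incubation: compound-protein-antibody incubation 4 h at 22.5 °C. Technique: HTRF with 340 nm excitation, 617/671 nm emission. Medium: KF-containing HEPES buffer, pH 7.45, DTT, CHAPS, BSA. Read-out: inhibition (%) from 671 over 617 nm ratio. Also added: Eu(K)-anti-GST 90 ng/mL plus XL665-anti-Flag 1 µg/mL.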
# ZTA DNA inh – ZTA (EBV) inhibition in EBNA-1 counter-screen. ZTA-DNA binding, fluorescence polarization. inhibition, % at 11 µM. 320,000 tested, 0.15% active; in the data active = inhibition above about 33%
# Target sequence (P03206 whole entry, looked up): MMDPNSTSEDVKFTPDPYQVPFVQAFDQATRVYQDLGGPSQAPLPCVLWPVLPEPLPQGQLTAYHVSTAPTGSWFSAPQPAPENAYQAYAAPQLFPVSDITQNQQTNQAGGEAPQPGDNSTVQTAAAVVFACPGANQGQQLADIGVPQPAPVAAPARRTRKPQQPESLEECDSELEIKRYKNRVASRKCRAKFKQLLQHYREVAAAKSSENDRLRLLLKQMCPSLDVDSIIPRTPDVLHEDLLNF
# GPR7 antagonist – human neuropeptides B/W receptor 1 antagonism; AID 1861; GPR7-expressing cells, fluorescence antagonist assay; inhibition, % at 4.4 µM; 290,000 tested, 1.1% active; P48145; in the data active = inhibition above about 16%, passing the limit was not always enough;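 also: cells stimulated with the agonist NPW; 0% = agonist with vehicle and 100% = vehicle without agonist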
# EBNA-1 inhibitor – blocks EBNA-1 binding to DNA. EBNA-1 DNA binding, fluorescence polarization. 300,000 tested, 0.34% active. inhibition, % at 14.8 µM. AID 1950; in the data active = inhibition above about 28%
# EBV gp42 block – inhibitors of Epstein-Barr virus glycoprotein 42; Q1HVG2; Fluorescence polarization binding assay, mP read-out; inhibition, % (tested at 21.74 µM); 220,000 tested, 0.42% active; AID 1085; in the data active = inhibition above about 50%
# Target sequence (Q1HVG2 whole entry, looked up): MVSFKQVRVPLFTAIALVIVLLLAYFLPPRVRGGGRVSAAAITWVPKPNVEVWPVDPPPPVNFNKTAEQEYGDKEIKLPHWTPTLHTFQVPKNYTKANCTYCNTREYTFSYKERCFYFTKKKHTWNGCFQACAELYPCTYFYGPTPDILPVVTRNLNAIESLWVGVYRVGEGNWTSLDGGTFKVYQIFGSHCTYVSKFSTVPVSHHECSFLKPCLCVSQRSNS
# HCV NS3 hel inh – inhibitors of Hepatitis C virus NS3 helicase | NS3 helicase DNA unwinding, Cy5 molecular beacon fluorescence | inhibition, % at 10.9 µM | 290,000 tested, 0.56% active;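 active = inhibition above the mean of all tested compounds plus 3 SD, set per campaign, cut at about 35% in these data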;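 also: 0% = DMSO wells and 100% = thioflavine S control wells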
#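 test system = hepatitis C virus NS3 helicase domain fragment enzyme | reagent = annealed dual-labelled DNA beacon duplex, ATP-started | times = 1 h at 25 °C | detection = Cy5 fluorescence, 0 and 60 min reads | read-out basis = percent inhibition from t60/t0 fluorescence ratio | control set = DMSO and thioflavine S | replication = one well per compound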
# GPR7 antag conf – human GPR7 antagonism, confirmation assay; 2,400 tested, 52% active; shares compounds with GPR7 antagonist; GPR7-expressing cells, calcium fluorescence antagonist mode; inhibition, % at 4.4 µM; in the data active = inhibition above about 24%;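 also: stimulated with the GPR7 agonist NPW; 0% = agonist plus vehicle and 100% = vehicle alone without agonist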
# MCHR1 antagonist – MCHR1 (human) antagonism in GPR7 counter-screen; 2,400 tested, 62% active; MCHR1-expressing cells, fluorescence antagonist assay; shares compounds with GPR7 antagonist; inhibition, % at 4.4 µM; in the data active = inhibition above about 22%;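 also: 0% = vehicle with agonist and 100% = vehicle without agonist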
# An asterisk follows results filed as active; · = no result given. In the library only some 2.3% were active in any assay of this set; here they are far more common.
SMILES,core dimer inh,ZTA DNA inh,GPR7 antagonist,EBNA-1 inhibitor,EBV gp42 block,HCV NS3 hel inh,GPR7 antag conf,MCHR1 antagonist
O=C(NC1CCCCCCC1)C1c2ccccc2C(=O)N1Cc1ccco1 (centres undefined),-8,6,39*,-9,-10,-4,25*,17
CC(OC(=O)CCCNC(=O)c1ccc(Cl)cc1)C(=O)N(C)Cc1ccccc1 (centres undefined),3,-6,35*,-9,·,-4,-2,5
Fc1ccccc1COc1ccc(C(=S)N2CCCC2)cc1,14,-11,-7,4,·,2,·,·
CC(CCc1ccccc1)NC(=O)COC(=O)c1ccc(S(C)(=O)=O)c([N+](=O)[O-])c1 (centres undefined),5,-4,52*,-13,-17,-2,92*,48*
Cc1cc(NC(=O)c2ccc(C)c([N+](=O)[O-])c2)no1,-10,-12,5,-1,-19,5,·,·
CCCCc1n[nH]c2c1/C(=N/O)CC(c1ccccc1)C2 (centres undefined),1,2,11,-1,-9,4,·,·
Cc1nn(C)c(C)c1Nc1ccc(N2C(=O)C3C4C=CC(C4)C3C2=O)cc1[N+](=O)[O-] (centres undefined),1,7,26*,3,-10,10,2,5
Clc1ccc(Cn2ncc3c(NCc4ccco4)ncnc32)c(Cl)c1,0,1,28*,-11,0,-11,37*,56*
CC(=O)c1ccc(COC(=O)Cc2ccc([N+](=O)[O-])cc2)cc1,8,-7,30*,11,·,7,39*,52*
O=C(CCNS(=O)(=O)c1ccc(OC(F)(F)F)cc1)N1CCN(C/C=C/c2ccccc2)CC1,-6,9,1,11,·,-45,·,·
O=C(CCNS(=O)(=O)c1ccc(Br)s1)Nc1ccc(Cl)cc1,4,5,32*,-5,-9,-9,32*,30*
Cn1cccc1C(=O)NC(=O)COC(=O)CNC(=O)c1ccc(Cl)cc1Cl,13,0,8,3,11,-1,·,·
CCOc1cc(/C=N/NC(=O)C(C)Sc2ccccc2)ccc1O (centres undefined),-1,10,-13,-7,-1,5,·,·
Cn1ccnc1C1CCCCN1Cc1nc(-c2ccc(Cl)cc2)no1 (centres undefined),1,19,26*,7,-5,-9,34*,22*
COc1ccc(NC(=O)COc2ccccc2Cc2ccccc2)cc1S(N)(=O)=O,4,7,42*,2,·,-22,45*,57*
COc1ccccc1NC(=O)COC(=O)/C=C/c1ccc2c(c1)OCO2,9,-15,33*,-11,-4,-8,21,16
O=C(O)c1ccc(Nc2ccc(F)c(F)c2)c([N+](=O)[O-])c1,-11,-1,36*,-23,·,8,-9,1
Cc1ccc(NS(=O)(=O)c2ccc(C(=O)OCC(=O)Nc3cc(C)on3)cc2)cc1,·,·,26*,·,-10,1,38*,52*
Cc1cccc(N(C)S(=O)(=O)c2ccc3[nH]cc(C(=O)N4CCOCC4)c(=O)c3c2)c1,-6,-4,-13,-6,-3,3,·,·
CCCCN1C(=O)C(NC(C)=O)c2ccccc21 (centres undefined),-4,9,26*,12,-5,2,-15,20
CC(NC(=O)Nc1ccc(Br)cc1)C(C)(C)C (centres undefined),-4,-12,-6,0,-8,-5,·,·
COc1ccc(C(=O)NCC(=O)N2CCN(c3ncccn3)CC2)cc1OC,·,2,·,·,·,·,·,·
O=C(CNS(=O)(=O)c1ccccc1)OCC(=O)c1ccc(OC(=O)c2ccccc2)cc1,2,10,24*,10,-2,-5,26*,39*
COc1ccc(Nc2ccc(C(=O)O)cc2[N+](=O)[O-])cc1,-16,11,-6,7,-5,-9,·,·
O=C(COc1ccc(Cl)cc1)NNC(=O)c1ccc2c(=O)n3c(nc2c1)CCC3,-3,-24,·,0,·,·,·,·
SMILES,core dimer inh,ZTA DNA inh,GPR7 antagonist,EBNA-1 inhibitor,EBV gp42 block,HCV NS3 hel inh,GPR7 antag conf,MCHR1 antagonist
CCNc1nc(-c2cc(C)n(Cc3ccco3)c2C)cs1,30,-24,-11,-7,-9,7,·,·
O=C(CCC(=O)N1CCSc2ccccc21)Nc1ccc(F)cc1,-2,-4,32*,-9,·,19,-2,5
CCN(CC)CCCNc1ccc(-c2nnc(-c3ccc(OCC(C)C)cc3)o2)cn1,-9,1,38*,-4,·,-100,22,48*
c1ccc(Nc2nnc(-c3cccnc3)s2)cc1,-9,6,41*,-9,·,15,-1,14
COc1ccc(-n2c(C)cc(C(=O)COc3ccc(-n4cnnn4)cc3)c2C)cc1,42,12,28*,8,-11,1,12,24*
Cc1cc(Cl)ccc1OCC(O)CNCCc1ccc(S(N)(=O)=O)cc1 (centres undefined),-3,-4,68*,-30,·,-17,66*,73*
CC(C(=O)NC(=O)NC1CCCCC1)N1CCN(C(c2ccccc2)c2ccccc2)CC1 (centres undefined),4,-13,0,-8,-11,-3,·,·
O=C(c1ccc(S(=O)(=O)Nc2ccccc2)cc1)N1CCCCCCC1,-7,-6,25*,-4,·,-1,19,17
Cc1cc(C)c(C)c(S(=O)(=O)N2CCC(C(=O)N3CCCCCCC3)CC2)c1C,18,8,3,1,·,-17,·,·
COc1ccc(/C=C2\SC(=O)N(CC(=O)Nc3ccc(F)cc3)C2=O)cc1O,2,-12,29*,1,·,0,1,6
NC(=O)C1(N2CCCCC2)CCN(C(=S)Nc2ccc(F)c(Cl)c2)CC1,-2,-18,-15,-12,-3,-2,·,·
Cc1ccc(CNC(=O)CSc2nc(=O)n3cccc(C)c3n2)cc1,-9,6,·,9,·,·,·,·
CCC(=O)c1ccc(OCC(=O)NCCC2=CCCCC2)c(OC)c1,-6,14,24*,-7,·,-5,4,4
O=C(Cc1n[nH]c(=O)c2ccccc12)OCC(=O)c1ccc2c(c1)OCCO2,0,-3,28*,2,8,-6,-9,15
COC(=O)C1CCCCN1C(=O)c1ccc2oc(C(C)C)nc2c1 (centres undefined),-12,0,26*,-14,·,13,6,3
O=C(CSc1nnnn1-c1cccc2c1CCCC2)NC1CCCC1,7,8,34*,-3,0,-8,20,26*
